The results in this text go back to ChEMBL document CHEMBL3526063, “Metabolism and pharmacokinetics of JM6 in mice: JM6 is not a prodrug for Ro-61-8048” (Drug Metab Dispos, 2012).

A short description of series [1]: Half life in C57BL/6N mouse treated with JM6 (containing <0.4% Ro-61-8048) at 9.5 mg/kg, po and Ro-61-8048 at 0.05 mg/kg, po drugs administered via gavage by LC-MS/MS analysis. It counts as ADME, organism-based. The settings on record: in vivo, in the assay text read “0.5 mg/kg” for “0.05 mg/kg”. Put shortly:
(§1)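 Male C57BL/6N mice were dosed by oral gavage at 10 mL/kg with a fine suspension in 10% hydroxypropyl-β-cyclodextrin in 50 mM phosphate buffer, pH 7. Plasma was taken at non-serial time points (n=3 per time point), extracted with 0.1% formic acid in acetonitrile containing diclofenac as internal standard, and quantified by UPLC-MS/MS. Composite non-compartmental parameters came from mean concentrations; AUClast by linear trapezoid, kel from at least three terminal points.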

Series [2] is described as follows: Metabolic stability in rat plasma assessed as half life at 5 uM after 10 to 1440 mins by LC-MS/MS analysis. It counts as ADME, cell-free.
The nature of series [3]: Tmax in C57BL/6N mouse treated with JM6 (containing <0.4% Ro-61-8048) at 25 mg/kg, po and Ro-61-8048 at 0.05 mg/kg, po drugs administered via gavage by LC-MS/MS analysis. It counts as ADME, organism-based. The settings on record: in vivo. In a few lines: (§2)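 Male C57BL/6N mice dosed by oral gavage (10 mL/kg) as fine suspensions in 10% hydroxypropyl-β-cyclodextrin in 50 mM phosphate buffer pH 7; dose formulations verified by LC-MS/MS. Plasma analysed by LC-MS/MS; composite non-compartmental parameters from mean concentrations (n=3 per time point), C0 set to zero. %F = dose-normalised po AUCinf over dose-normalised iv AUCinf, only within linear range.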

Series [4] deals with Mus musculus. The series is described as follows: Dose normalised AUC in C57BL/6N mouse treated with JM6 (containing <0.4% Ro-61-8048) at 9 mg/kg, po and Ro-61-8048 at 1 mg/kg, po drugs administered via gavage by LC-MS/MS analysis. It counts as ADME, organism-based. The settings on record: in vivo. Put shortly:
as §1

Series [5] can be described thus: Metabolic stability in human plasma assessed as half life at 5 uM after 10 to 1440 mins by LC-MS/MS analysis. It counts as ADME, cell-free.
The nature of series [6]: AUClast in C57BL/6N mouse treated with JM6 (containing <0.4% Ro-61-8048) at 9 mg/kg, po and Ro-61-8048 at 1 mg/kg, po drugs administered via gavage by LC-MS/MS analysis. It counts as ADME, organism-based. Set-up: dose 9 mg/kg, time 0 - last, route oral. The settings on record: plasma. Put shortly:
as §1

Series [7] has as its system Mus musculus. In words: Dose normalised Cmax in C57BL/6N mouse treated with JM6 (containing <0.4% Ro-61-8048) at 10 mg/kg, po and Ro-61-8048 at 0.05 mg/kg, po drugs administered via gavage by LC-MS/MS analysis. It counts as ADME, organism-based. Particulars: in vivo. In a few lines: as §1
Series [8] in a line: Half life in C57BL/6N mouse treated with JM6 (containing <0.4% Ro-61-8048) at 9 mg/kg, po and Ro-61-8048 at 1 mg/kg, po drugs administered via gavage by LC-MS/MS analysis. It counts as ADME, organism-based. Particulars: in vivo. In a few lines: as §1
Series [9] can be described thus: AUC(infinity) in C57BL/6N mouse treated with JM6 (containing <0.4% Ro-61-8048) at 9 mg/kg, po and Ro-61-8048 at 1 mg/kg, po drugs administered via gavage by LC-MS/MS analysis. It counts as ADME, organism-based. Set-up: dose 9 mg/kg, time infinity, route oral. The settings on record: plasma. In a few lines:
as §1

Series [10] in a line: AUClast in C57BL/6N mouse treated with JM6 (containing <0.4% Ro-61-8048) at 25 mg/kg, po and Ro-61-8048 at 0.05 mg/kg, po drugs administered via gavage by LC-MS/MS analysis. It counts as ADME, organism-based. Details: dose 25 mg/kg, route oral, time 0 - last. The settings on record: plasma. In a few lines: as §1
Series [11] is described as follows: Hepatic extraction ratio in mouse Hepatocyte at 1 uM after 10 to 90 mins by LC-MS/MS analysis. It counts as ADME, cell-based. Particulars: hepatocytes, read-out: ERH.
Series [12] relates to MDR1. In words: Apparent permeability from apical to basolateral side in MDCK2-MDR1 cells at 10 uM after 1 hr by LC-MS/MS analysis. It counts as ADME, cell-based, Canis lupus familiaris, MDCK-II. Particulars: dog, MDCK-MDR1. Put shortly: (§3)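 MDCKII wild-type or MDR1 monolayers were grown 3 days on Transwells after seeding at 2×10^5 cells/well. Compound at 10 µM in HBSS with 25 mM HEPES, pH 7.4, was added apically or basolaterally in duplicate, with Lucifer Yellow as an integrity marker (wells above 100 nm/s rejected).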

Series [13] deals with Mus musculus. The series is described as follows: Dose normalised Cmax in C57BL/6N mouse treated with JM6 (containing <0.4% Ro-61-8048) at 50 mg/kg, po and Ro-61-8048 at 0.05 mg/kg, po drugs administered via gavage by LC-MS/MS analysis. It counts as ADME, organism-based. Particulars: in vivo. In a few lines:
as §1

Series [14] has as its system MDR1. In words: Apparent permeability from basolateral to apical side in MDCK2-MDR1 cells at 10 uM after 1 hr by LC-MS/MS analysis. It counts as ADME, cell-based, Canis lupus familiaris, MDCK-II. The settings on record: dog, MDCK-MDR1. Put shortly: as §3
Series [15] in a line: Tmax in C57BL/6N mouse treated with JM6 (containing <0.4% Ro-61-8048) at 9.5 mg/kg, po and Ro-61-8048 at 0.05 mg/kg, po drugs administered via gavage by LC-MS/MS analysis. It counts as ADME, organism-based. Particulars: in vivo, in the assay text read “0.5 mg/kg” for “0.05 mg/kg”. In a few lines: as §2
In series [16] the test system is Mus musculus. The series is described as follows: Dose normalised AUC in C57BL/6N mouse treated with JM6 (containing <0.4% Ro-61-8048) at 25 mg/kg, po and Ro-61-8048 at 0.05 mg/kg, po drugs administered via gavage by LC-MS/MS analysis. It counts as ADME, organism-based. Particulars: in vivo. In a few lines:
as §1

The subject of series [17] is Mus musculus. In words: Dose normalised Cmax in C57BL/6N mouse treated with JM6 (containing <0.4% Ro-61-8048) at 25 mg/kg, po and Ro-61-8048 at 0.05 mg/kg, po drugs administered via gavage by LC-MS/MS analysis. It counts as ADME, organism-based. The settings on record: in vivo. Put shortly:
as §1

The subject of series [18] is Mus musculus. In words: Dose normalised AUC in C57BL/6N mouse treated with JM6 (containing <0.4% Ro-61-8048) at 50 mg/kg, po and Ro-61-8048 at 0.05 mg/kg, po drugs administered via gavage by LC-MS/MS analysis. The settings on record: in vivo. It counts as ADME, organism-based. In a few lines: as §1
Series [19] has as its system Mus musculus. The series is described as follows: Dose normalised Cmax in C57BL/6N mouse treated with JM6 (containing <0.4% Ro-61-8048) at 9.5 mg/kg, po and Ro-61-8048 at 0.05 mg/kg, po drugs administered via gavage by LC-MS/MS analysis. Particulars: in vivo, in the assay text read “0.5 mg/kg” for “0.05 mg/kg”. It counts as ADME, organism-based. Put shortly:
as §1

The nature of series [20]: Half life in C57BL/6N mouse treated with JM6 (containing <0.4% Ro-61-8048) at 25 mg/kg, po and Ro-61-8048 at 0.05 mg/kg, po drugs administered via gavage by LC-MS/MS analysis. It counts as ADME, organism-based. Particulars: in vivo. Put shortly:
as §1

Series [21] can be described thus: Efflux ratio of permeability from basolateral to apical side over apical to basolateral side in MDCK2 cells at 10 uM after 1 hr by LC-MS/MS analysis. It counts as ADME, cell-based, Canis lupus familiaris, MDCK-II. The settings on record: dog. In a few lines:
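MDCKII wild-type and MDR1 cells grown on Transwells 3 days at 2×10^5 cells/well. Compound 10 μM in HBSS with 25 mM HEPES pH 7.4, added apical or basolateral in duplicate, 1 h at 37 °C. Lucifer Yellow monitored monolayer integrity; wells above 100 nm/s rejected. Both chambers sampled, LC-MS/MS; Papp A>B and B>A, ratio B>A:A>B.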

Bounds are passed on as bounds.

By half-life is commonly meant how long it takes for the measured level to halve. What is called Tmax is the time at which the peak concentration occurs. Usually AUC(0-t) stands for the area under the concentration-time curve up to a stated or last time point. The low end stands for low exposure, the high end for high exposure. As a reminder, the AUC(0-inf) is the area under the concentration-time curve extrapolated to infinity. A lower AUC(0-inf) goes with less exposure. Usually Papp A→B stands for the apparent permeability from the apical to the basolateral side of a cell layer. As usually defined, the Papp B→A is the apparent permeability from the basolateral to the apical side of a cell layer. A word on the efflux ratio: it is the permeability from basolateral to apical divided by that in the opposite direction, in the common usage. Take `COc1ccc(S(=O)(=O)Nc2nc(-c3cccc([N+](=O)[O-])c3)cs2)cc1OC`: the half-life in series [1] was 6.9 h; in series [8] it was 4.4 h; in series [20] it was 5.2 h. Besides, the half-life at 5 µM in [2] and in series [5] was over 24 h in each case. Moreover, the Tmax in series [3] came out at 2 h; in series [15], 0.5 h. The AUC/dose turned out to be 140000 nM·kg·h/mg in the series with Mus musculus [4], 180000 nM·kg·h/mg in the series with Mus musculus [16] and 160000 nM·kg·h/mg with Mus musculus [18]. Also, the AUC(0-t) in series [6] was 110 µM·h; in [10], 8.4 µM·h. The Cmax/dose in the series on Mus musculus [7] stood at 11 µM; in the series on Mus musculus [13] it was 160 µM; in the series on Mus musculus [17], 16 µM; with Mus musculus [19], 18 µM. This compound registered an AUC(0-inf) in series [9] of 110 µM·h. Further, in [11], the hepatic extraction ratio at 1 µM was under 0.5. Also, the Papp A→B at 1 h, 10 µM with MDR1 [12] came out at 10 ×10⁻⁶ cm/s. The basolateral-to-apical permeability (Papp B→A) at 1 h, 10 µM in the series on MDR1 [14] amounted to 33 ×10⁻⁶ cm/s. The efflux ratio at 1 h, 10 µM in series [21] (MDCK) came to 0.8.
For the compound `COc1ccc(S(=O)(=O)Nc2nc(-c3cccc([N+](=O)[O-])c3)c(CN3CCCCC3)s2)cc1OC`, the half-life was 0.9 h in series [1], 0.7 h in series [8] and 0.7 h in series [20]. The half-life at 5 µM in series [2] and in series [5] was over 24 h each time. The Tmax in series [3] and in series [15] was 0.5 h in each case. The AUC/dose in the series on Mus musculus [4] is 130 nM·kg·h/mg; in the series with Mus musculus [16], 190 nM·kg·h/mg; in the series on Mus musculus [18], 190 nM·kg·h/mg. In addition, the AUC(0-t) worked out at 1.1 µM·h in [6] and 4.8 µM·h in series [10]. Also, the Cmax/dose amounted to 0.19 µM in the series with Mus musculus [7], 0.19 µM with Mus musculus [13], 0.14 µM in the series on Mus musculus [17] and 0.15 µM with Mus musculus [19]. The AUC(0-inf) in series [9] came out at 1.1 µM·h. Also, the hepatic extraction ratio at 1 µM in series [11] is 0.83. The Papp A→B at 1 h, 10 µM in the series with MDR1 [12] was 0.72 ×10⁻⁶ cm/s. In addition, the Papp B→A at 1 h, 10 µM in the series on MDR1 [14] worked out at 43 ×10⁻⁶ cm/s. For the same compound, the Ratio in series [21] (mdck-ii, 1 h, 10 µM) is 5.3.
